Converted amounts (≈) assume the structure as drawn. The source made the active and inactive calls. The calls are words filed in the database; no cut-off is given here.
Key:
Cryptococcus neoformans [1] = experiment: Antifungal activity against Cryptococcus neoformans after 48 hrs; format: functional
How it was run: (§1)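 C. neoformans grown in Mycophil broth to the desired density, then seeded into 96-well plates (modified NCCLS microdilution). Pure compounds added at final 50, 10 and 2 μg/mL. Incubation 48 h, 30 °C, with growth assessed per concentration. MIC is the lowest tested level showing no growth. Amphotericin B positive control.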

Candida albicans [2] = experiment: Antifungal activity against Candida albicans after 24 hrs; format: functional
How it was run: (§2)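 Modified NCCLS broth microdilution in 96-well format. C. albicans grown in SDB to the desired density and seeded into wells. Pure compounds tested at final 50, 10 and 2 μg/mL. Incubated 24 h at 37 °C, with growth scored at each level. MIC is the lowest tested concentration with no growth. Amphotericin B served as positive control.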

Aspergillus fumigatus [3] = experiment: Antifungal activity against Aspergillus fumigatus after 48 hrs; format: functional
How it was run: (§3)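 A. fumigatus spores gently scraped from fungal growth and used as inoculum in a 96-well adaptation of the NCCLS protocol. Pure compounds at final 50, 10 and 2 μg/mL. Incubated 48 h at 30 °C, with growth read at each concentration. MIC is the lowest tested concentration without growth. Amphotericin B positive control.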

Candida albicans [4] = experiment: Antifungal activity against Candida albicans at 2 ug/mL after 24 hrs; format: functional, organism-based; how it was run: as §2
Aspergillus fumigatus [5] = experiment: Antifungal activity against Aspergillus fumigatus at 2 ug/mL after 48 hrs; format: functional, organism-based; how it was run: as §3
Cryptococcus neoformans [6] = experiment: Antifungal activity against Cryptococcus neoformans at 2 ug/mL after 48 hrs; format: functional, organism-based; how it was run: as §1

Compound	MIC (Cryptococcus neoformans [1]) [µg/mL]	MIC (Candida albicans [2]) [µg/mL]	MIC (Aspergillus fumigatus [3]) [µg/mL]	further results
CC(C)=C[C@H]1C[C@](C)(O)[C@@H]2[C@H]3CC[C@@H]4[C@@]5(C)CC[C@H](O[C@@H]6OC[C@H](O)[C@H](O[C@@H]7O[C@H](CO)[C@@H](O)[C@H](O)[C@H]7OC(=O)/C=C/c7ccc(O)cc7)[C@H]6O[C@@H]6O[C@@H](CO)[C@H](O)[C@H]6O)C(C)(C)[C@@H]5CC[C@@]4(C)[C@@]34CO[C@@]2(C4)O1	50 (≈ 47.8 µM)	> 50	> 50	
CC(C)=C[C@H]1C[C@](C)(O)[C@@H]2[C@H]3CC[C@@H]4[C@@]5(C)CC[C@H](O[C@@H]6OC[C@H](O)[C@H](O[C@@H]7O[C@H](CO)[C@@H](O)[C@H](O)[C@H]7O)[C@H]6O[C@@H]6O[C@@H](COC(=O)CC(=O)O)[C@H](O)[C@H]6O)C(C)(C)[C@@H]5CC[C@@]4(C)[C@@]34CO[C@@]2(C4)O1				Activity (Cryptococcus neoformans [1]): inactive; Activity (Candida albicans [2]): inactive; Activity (Aspergillus fumigatus [3]): inactive
CC(C)=C[C@H]1C[C@](C)(O)[C@@H]2[C@H]3CC[C@@H]4[C@@]5(C)CC[C@H](O[C@@H]6OC[C@H](O)[C@H](O[C@@H]7O[C@H](CO)[C@@H](O)[C@H](O)[C@H]7O)[C@H]6O[C@@H]6O[C@@H](CO)[C@H](O)[C@H]6O)C(C)(C)[C@@H]5CC[C@@]4(C)[C@@]34CO[C@@]2(C4)O1	50 (≈ 55.6 µM)	50 (≈ 55.6 µM)	50 (≈ 55.6 µM)	
C[C@@H]1[C@H](O)[C@@H](C)/C=C/C=C/C=C/C=C/C=C/C=C/C=C/[C@H](O[C@@H]2O[C@H](C)[C@@H](O)[C@H](N)[C@@H]2O)C[C@@H]2O[C@](O)(C[C@@H](O)C[C@@H](O)[C@H](O)CC[C@@H](O)C[C@@H](O)CC(=O)O[C@H]1C)C[C@H](O)[C@H]2C(=O)O				Activity (Candida albicans [4]): Active; Activity (Aspergillus fumigatus [5]): Active; Activity (Cryptococcus neoformans [6]): Active

Source: ChEMBL document CHEMBL1141839, “Antifungal jujubogenin saponins from Colubrina retusa” (1999)
